Test results as given in ChEMBL document CHEMBL4177756, “Small Molecule Neuropilin-1 Antagonists Combine Antiangiogenic and Antitumor Activity with Immune Modulation through Reduction of Transforming Growth Factor Beta (TGFβ) Production in Regulatory T-Cells” (J Med Chem, 2018).
Blank lines part the entries; values can stand above or below the molecule they belong to. The source made the active and inactive calls. The calls are words filed in the database; no cut-off is given here. Positions of bridges follow the written chain, without caps; N, C: chain ends. Residues, ends and D or L forms follow the SMILES beside them. *: point of attachment. Octanoyl = CCCCCCCC(=O)*

Legend:
Neuropilin-1 [1] = target: T1, Neuropilin-1 (Homo sapiens, UniProt O14786); assay: Binding affinity to N-terminal His6-tagged recombinant human NRP1-b1 domain expressed in Escherichia coli Rosetta Gami 2 (DE3) pLysS cells by SPR method
T1 sequence (O14786 whole entry, the tested form may be a part): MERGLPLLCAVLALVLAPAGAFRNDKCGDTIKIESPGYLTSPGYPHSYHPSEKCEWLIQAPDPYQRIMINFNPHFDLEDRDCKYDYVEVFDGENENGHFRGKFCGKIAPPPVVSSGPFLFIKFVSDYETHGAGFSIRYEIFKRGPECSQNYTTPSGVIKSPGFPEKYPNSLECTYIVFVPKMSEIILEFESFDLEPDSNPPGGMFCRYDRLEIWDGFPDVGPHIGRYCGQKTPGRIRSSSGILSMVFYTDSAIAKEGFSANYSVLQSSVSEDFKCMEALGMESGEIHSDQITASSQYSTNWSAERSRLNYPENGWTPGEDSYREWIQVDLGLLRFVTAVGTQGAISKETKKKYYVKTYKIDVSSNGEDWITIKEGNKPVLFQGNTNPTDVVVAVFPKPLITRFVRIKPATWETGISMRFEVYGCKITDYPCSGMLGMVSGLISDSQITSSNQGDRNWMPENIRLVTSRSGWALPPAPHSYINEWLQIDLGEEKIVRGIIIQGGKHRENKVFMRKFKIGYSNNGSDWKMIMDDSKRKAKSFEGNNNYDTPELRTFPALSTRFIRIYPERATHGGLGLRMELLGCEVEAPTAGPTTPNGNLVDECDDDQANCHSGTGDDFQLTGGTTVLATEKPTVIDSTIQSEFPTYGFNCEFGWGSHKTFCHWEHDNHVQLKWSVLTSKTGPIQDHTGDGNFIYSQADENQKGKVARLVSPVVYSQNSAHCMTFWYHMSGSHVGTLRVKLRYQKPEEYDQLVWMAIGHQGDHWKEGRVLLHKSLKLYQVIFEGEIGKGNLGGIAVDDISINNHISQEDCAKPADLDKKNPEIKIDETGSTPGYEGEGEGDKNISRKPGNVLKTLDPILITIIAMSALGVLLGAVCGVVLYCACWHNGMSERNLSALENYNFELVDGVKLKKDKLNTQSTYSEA
Procedure, shortened: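 Human NRP1-b1 (residues 273–427, His6-tagged) was amine-coupled to a CM5 chip at high and low density; an unmodified spot served as reference. Runs were at 25 °C in PBS with 0.05% P20 and 3% DMSO. Compound was tested as 2-fold dilutions from 16 µM to 31 nM with 60 s injections. KD was taken from steady-state responses, DMSO-corrected; mean ± SD of the two surfaces.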

Mus musculus [2] = assay: Cmax in BALB/c mouse at 2 mg/kg, iv administered as bolus dose by LC-MS method; type: ADME, organism-based; parameters: dose 2 mg/kg, route intravenous; details: in vivo
Procedure, shortened: (§1)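 Female BALB/c mice, 6–8 weeks old, received 2 mg/kg as a tail-vein bolus formulated in 7.5% DMSO. Blood was taken by cardiac puncture at 5, 15, 30, 60, 180 and 240 min. Plasma was separated by centrifugation, snap-frozen and assayed by LC-MS/MS with electrospray ionization.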

Mus musculus [3] = assay: Half life in BALB/c mouse at 2 mg/kg, iv administered as bolus dose by LC-MS method; type: ADME, organism-based; details: in vivo; procedure, shortened: as §1
Mus musculus [4] = assay: Volume of distribution in BALB/c mouse at 2 mg/kg, iv administered as bolus dose by LC-MS method; type: ADME, organism-based; details: in vivo; procedure, shortened: as §1
Mus musculus [5] = assay: Tmax in BALB/c mouse at 2 mg/kg, iv administered as bolus dose by LC-MS method; type: ADME, organism-based; details: in vivo; procedure, shortened: as §1
Mus musculus [6] = assay: AUC (infinity) in BALB/c mouse at 2 mg/kg, iv administered as bolus dose by LC-MS method; type: ADME, organism-based; parameters: dose 2 mg/kg, route intravenous, time infinity; details: in vivo; procedure, shortened: as §1
Neuropilin-1 [7] = target: T1, Neuropilin-1; assay: Binding affinity to recombinant human NRP1 extracellular domain by SPR method
[8] = Half life in human plasma at 10 uM by MS/MS analysis; type: ADME, cell-free
Neuropilin-1 [9] = target: T1, Neuropilin-1; assay: Inhibition of VEGF-A-stimulated NRP1-mediated VEGFR2 phosphorylation at Tyr1175 in HUVEC at 30 uM preincubated for 30 mins followed by VEGFA stimulation measured after 10 mins by immunoblot method relative to control; type: cell-based
Procedure, shortened: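 Confluent HUVECs serum-starved 16 h in 0.5% serum, preincubated 30 min with 3, 10 or 30 µM compound, 0.1% DMSO or medium, then 1 ng/mL VEGF-A for 10 min. RIPA lysates were immunoblotted. Densitometry of pVEGF-R2/KDR was normalised to total VEGF-R2/KDR, from three independent experiments, means ± SEM.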

Neuropilin-1 [10] = target: T1, Neuropilin-1; assay: Inhibition of biotinylated VEGF-A binding to human NRP1 expressed in human DU145 cells after 2 hrs; type: cell-based
HUVEC [11] = assay: Antiangiogenic activity in HUVEC co-cultured with HDF assessed as inhibition of VEGFA-induced tubular network length at 30 uM after 4 days by immunofluorescence method relative to control; type: functional; details: Homo sapiens, 96 h
Procedure, shortened: (§2)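 HDF were grown to confluence in 24-well plates and 10000 HUVECs were seeded on top in endothelial growth medium with 1% FBS. Cocultures received 0.1% DMSO, VEGF 25 ng/mL, 30 μM compound, or compound plus VEGF, for 4 days at 37 °C. They were ethanol-fixed and stained for von Willebrand factor. Branch points, network area and length were scored in four fields per well; three independent experiments.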

Neuropilin-1 [12] = target: T1, Neuropilin-1; assay: Inhibition of biotinylated VEGF-A binding to N-terminal His6-tagged recombinant human NRP1-b1 domain expressed in Escherichia coli Rosetta Gami 2 (DE3) pLysS cells after 2 hrs
Mus musculus [13] = organism: Mus musculus; assay: Immunomodulating activity in C57/Bl6 mouse Nrp1-positive Treg cells assessed as inhibition of glioma conditioned media-induced TGFbeta production at 500 nM preincubated for 2 hrs followed by glioma conditioned media challenge measured after 12 hrs by ELISA; type: functional
Procedure, shortened: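 CD4+ Nrp1+ splenic T cells from 6-week-old C57/Bl6 mice were plated at 200000 per well on anti-CD3ε with anti-CD28 and expanded 72 h. Cells were pretreated 2 h with DMSO or 500 nM compound. They were then given 50% conditioned medium from serum-starved GL261 cells, and TGFβ was measured by ELISA after 12 h.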

HUVEC [14] = assay: Antiangiogenic activity in HUVEC co-cultured with HDF assessed as inhibition of number of VEGFA-induced branch points in tubular networks at 30 uM after 4 days by immunofluorescence method relative to control; type: functional; details: Homo sapiens, 96 h; procedure, shortened: as §2
HUVEC [15] = assay: Antimigratory activity in HUVEC assessed as delay in VEGFA-induced wound closure at 30 uM after 5 days; type: functional, cell-based; details: Homo sapiens
Procedure, shortened: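 HUVECs were starved overnight in 1% EBM, then wounded at 95% confluence. Wells received 1% EGM with 0.1% DMSO, 25 ng/mL VEGF-A and/or 30 μM compound. Migration into the wound was imaged every 2 h by live-cell imaging. Three independent experiments, 12 replicates per treatment.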

Homo sapiens [16] = organism: Homo sapiens; assay: Antiinvasive activity in VEGFA-induced NRP1 expressing human A375P spheroids at 30 uM after 7 days; type: functional
Homo sapiens [17] = organism: Homo sapiens; assay: Antiinvasive activity in NRP1 expressing human A375P spheroids at 30 uM after 7 days; type: functional
Aorta = assay: Antiangiogenic activity in wild type C57Bl/6 mouse aortic ring assessed as inhibition of VEGFA-induced vessel sprouting at 30 uM after 7 days relative to control; type: functional
Procedure, shortened: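 Thoracic aortas from female wild-type C57Bl/6 mice were cut into 0.5 mm rings, serum-starved overnight, and embedded in rat-tail type 1 collagen. Rings were cultured in OptiMEM with 2.5% FBS containing 0.1% DMSO, 25 ng/mL VEGF-A and/or 30 μM compound at 37 °C for 7 days, with medium changed on days 3 and 5. They were then fixed and stained with isolectin B4 and SMA, and sprout area was quantified by image analysis.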

HUVEC [18] = assay: Antimigratory activity in HUVEC at 30 uM after 4 hrs by transwell assay; type: functional, cell-based; details: Homo sapiens
Procedure, shortened: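 HUVECs (1.5×10^5 per well, serum-free EBM) were placed in upper inserts with 8 µm pores. The bottom chamber held serum-free medium with 25 ng/mL VEGF-A, 0.1% DMSO, 30 μM compound, or VEGF-A plus compound. After 4 h at 37 °C, cells that migrated were stained and counted in three random fields; five independent experiments.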

Neuropilin-1 [19] = target: T1, Neuropilin-1; assay: Binding affinity to N-terminal His6-tagged recombinant human NRP1-b1 domain expressed in Escherichia coli Rosetta Gami 2 (DE3) pLysS cells at 200 uM treated every 2 mins by ITC method
HUVEC [20] = assay: Antimigratory activity in VEGFA-induced HUVEC at 30 uM after 4 hrs by transwell assay relative to control; type: functional, Homo sapiens
Procedure, shortened: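 Transwell chemotaxis used 8 µm pore PET inserts. The bottom chamber held serum-free medium with or without 25 ng/mL VEGF-A, 0.1% DMSO, or 30 µM compound. HUVECs in serum-free EBM were added to the top chamber and incubated at 37 °C for 4 h. Non-migrated cells were removed, and membranes were fixed and stained. Migrated cells were counted in three random fields per well across five independent experiments, reported as mean ± SEM.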

[21] = target: T2, Neuropilin-2 (Homo sapiens) (UniProt O60462); assay: Binding affinity to His6-tagged recombinant human NRP2 at 62.5 to 1000 nM treated for 60 secs by SPR method
T2 sequence (whole entry): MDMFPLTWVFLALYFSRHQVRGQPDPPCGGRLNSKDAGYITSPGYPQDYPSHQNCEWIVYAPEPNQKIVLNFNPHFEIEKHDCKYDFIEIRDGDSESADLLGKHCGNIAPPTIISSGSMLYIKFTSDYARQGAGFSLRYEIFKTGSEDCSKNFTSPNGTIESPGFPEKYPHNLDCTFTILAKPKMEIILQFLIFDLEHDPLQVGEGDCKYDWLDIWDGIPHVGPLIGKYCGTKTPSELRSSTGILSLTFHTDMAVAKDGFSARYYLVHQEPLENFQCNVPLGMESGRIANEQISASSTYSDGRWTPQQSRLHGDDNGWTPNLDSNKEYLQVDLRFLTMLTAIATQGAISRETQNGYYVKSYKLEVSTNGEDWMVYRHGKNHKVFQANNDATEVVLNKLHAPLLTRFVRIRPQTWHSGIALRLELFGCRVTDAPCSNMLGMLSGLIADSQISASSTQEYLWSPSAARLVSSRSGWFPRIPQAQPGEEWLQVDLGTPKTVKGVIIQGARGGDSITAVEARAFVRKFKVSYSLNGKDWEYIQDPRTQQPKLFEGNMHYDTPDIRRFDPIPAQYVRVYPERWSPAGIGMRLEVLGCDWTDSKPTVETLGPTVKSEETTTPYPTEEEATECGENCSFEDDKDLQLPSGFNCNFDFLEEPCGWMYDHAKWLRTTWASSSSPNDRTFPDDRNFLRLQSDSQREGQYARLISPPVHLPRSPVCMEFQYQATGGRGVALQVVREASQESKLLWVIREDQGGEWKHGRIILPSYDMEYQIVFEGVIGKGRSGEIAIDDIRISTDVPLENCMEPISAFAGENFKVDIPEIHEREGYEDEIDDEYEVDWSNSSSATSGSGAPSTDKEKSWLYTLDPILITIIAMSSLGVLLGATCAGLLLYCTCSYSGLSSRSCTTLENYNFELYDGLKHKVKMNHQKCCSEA

SMILES: N#CCC1CCN(Cc2cccc(-c3cc4c(c(S(=O)(=O)Nc5ccsc5C(=O)N[C@@H](CCCNC(=N)N)C(=O)O)c3)OCC4)c2)CC1
- Kd (Neuropilin-1 [1]): 1410 nM

SMILES: CN(C)Cc1cccc(-c2cc3c(c(S(=O)(=O)Nc4ccsc4C(=O)N[C@@H](CCCNC(=N)N)C(=O)O)c2)OCC3)c1
- Cmax (Mus musculus [2]): 1959.8 ng/mL
- t1/2 (Mus musculus [3]): 40.8 min
- Vd (Mus musculus [4]): 1.05261 L/kg
- Tmax (Mus musculus [5]): 4.8 min
- Kd (Neuropilin-1 [1]): 4520 nM
- AUC (Mus musculus [6]): 564.44 ng·h/mL

SMILES: CCCCCCCC(=O)N[C@@H](CO)C(=O)N[C@H]1CSSC[C@@H]2NC(=O)[C@H]([C@@H](C)O)NC(=O)[C@H](CCCNC(=N)N)NC(=O)[C@H](CCC(=O)O)NC(=O)[C@H](CC(N)=O)NC(=O)[C@H](CC(C)C)NC(=O)[C@H](CCC(=O)O)NC(=O)[C@H](CC(C)C)NC(=O)[C@H](CCC(N)=O)NC(=O)[C@H](CCCNC(=N)N)NC(=O)[C@H](C)NC(=O)[C@H](CCCCN)NC(=O)[C@H](CSSC[C@@H](C(=O)N[C@@H](CC(=O)O)C(=O)N[C@@H](CCCCN)C(=O)N3CCC[C@H]3C(=O)N[C@@H](CCCNC(=N)N)C(=O)N[C@@H](CCCNC(=N)N)C(N)=O)NC(=O)[C@H](CCCNC(=N)N)NC2=O)NC(=O)[C@H](CCCNC(=N)N)NC(=O)[C@H](CO)NC(=O)[C@H](CC(=O)O)NC(=O)[C@H]([C@@H](C)O)NC(=O)[C@H](CC(N)=O)NC(=O)[C@H](CCCCN)NC1=O (Octanoyl-SCKNTDSRCKARQLELNERTCRCDKPRR-NH2; disulfide 2-21, 9-23)
- Kd (Neuropilin-1 [7]): 76 nM
- half-life at 10 µM [8]: < 5 min

SMILES: N=C(N)NCCC[C@H](NC(=O)c1sccc1NS(=O)(=O)c1cc(-c2ccccc2CN2CCCCC2)cc2c1OCC2)C(=O)O
- Kd (Neuropilin-1 [1]): 2280 nM

SMILES: N=C(N)NCCC[C@H](NC(=O)c1sccc1NS(=O)(=O)c1cc(-c2ccccc2CN2CCC(C(N)=O)CC2)cc2c1OCC2)C(=O)O
- Kd (Neuropilin-1 [1]): 2050 nM

SMILES: N=C(N)NCCC[C@H](NC(=O)c1sccc1NS(=O)(=O)c1cc(-c2cccc(CN3CCC(C(N)=O)CC3)c2)cc2c1OCC2)C(=O)O
- Kd (Neuropilin-1 [1]): 1560 nM

SMILES: CNC(=O)C1CCN(Cc2ccccc2-c2cc3c(c(S(=O)(=O)Nc4ccsc4C(=O)N[C@@H](CCCNC(=N)N)C(=O)O)c2)OCC3)CC1
- Kd (Neuropilin-1 [1]): 3020 nM

Second part, led by results:

- Kd (Neuropilin-1 [1]): 14400 nM
SMILES: N=C(N)NCCC[C@H](NC(=O)c1sccc1NS(=O)(=O)c1cc(-c2ccccc2)cc2c1OCC2)C(=O)O

- Kd (Neuropilin-1 [1]): 2440 nM
SMILES: N=C(N)NCCC[C@H](NC(=O)c1sccc1NS(=O)(=O)c1cc(-c2cccc(CN)c2)cc2c1OCC2)C(=O)O

- Cmax (Mus musculus [2]): 1678 ng/mL
- inhibition (Neuropilin-1 [9]): 50%
- IC50 (Neuropilin-1 [10]): 1600 nM
- t1/2 (Mus musculus [3]): 257 min
- IC50 (Neuropilin-1 [12]): 609 nM
- Vd (Mus musculus [4]): 4.39682 L/kg
- Tmax (Mus musculus [5]): 4.8 min
- Kd (Neuropilin-1 [1]): 1320 nM
- Ka (Neuropilin-1 [19]): 4.14 ×10⁶ /M
- AUC (Mus musculus [6]): 2379 ng·h/mL
- Activity [21]: inactive
SMILES: N=C(N)NCCC[C@H](NC(=O)c1sccc1NS(=O)(=O)c1cc(-c2ccc(CN)cc2)cc2c1OCC2)C(=O)O
- inhibition at 30 µM (HUVEC [11]): 40%
- inhibition (Mus musculus [13]): Active
- inhibition at 30 µM (HUVEC [14]): 41%
- Activity (HUVEC [15]): Active
- Activity (Homo sapiens [16]): Active
- Activity (Homo sapiens [17]): inactive
- fold change (FC) (Aorta): 7
- Activity (HUVEC [18]): inactive
- Activity (HUVEC [20]): >60%
